ChEMBL document CHEMBL1921740, “Pyrrolamide DNA gyrase inhibitors: optimization of antibacterial activity and efficacy” (Bioorg Med Chem Lett, 2011)
Converted amounts (≈) assume the structure as drawn.

How the values were obtained:
[1] = tested on: Haemophilus influenzae; assay: Antibacterial activity against Haemophilus influenzae ARC446; format: functional
[2] = tested on: Streptococcus pneumoniae; assay: Antibacterial activity against Streptococcus pneumoniae ARC548; format: functional
[3] = tested on: Staphylococcus aureus; assay: Antibacterial activity against methicillin-resistant, quinolone-resistant Staphylococcus aureus ARC517; format: functional
[4] = molecular target: DNA gyrase subunit B (Staphylococcus aureus, UniProt P0A0K8); assay: Inhibition of ATPase activity of recombinant Staphylococcus aureus DNA gyrase B hybrid tetramer enzyme reconstituted from Escherichia coli GyrA by ammonium molybdate/malachite green phosphate assay
Sequence of DNA gyrase subunit B (P0A0K8 whole entry): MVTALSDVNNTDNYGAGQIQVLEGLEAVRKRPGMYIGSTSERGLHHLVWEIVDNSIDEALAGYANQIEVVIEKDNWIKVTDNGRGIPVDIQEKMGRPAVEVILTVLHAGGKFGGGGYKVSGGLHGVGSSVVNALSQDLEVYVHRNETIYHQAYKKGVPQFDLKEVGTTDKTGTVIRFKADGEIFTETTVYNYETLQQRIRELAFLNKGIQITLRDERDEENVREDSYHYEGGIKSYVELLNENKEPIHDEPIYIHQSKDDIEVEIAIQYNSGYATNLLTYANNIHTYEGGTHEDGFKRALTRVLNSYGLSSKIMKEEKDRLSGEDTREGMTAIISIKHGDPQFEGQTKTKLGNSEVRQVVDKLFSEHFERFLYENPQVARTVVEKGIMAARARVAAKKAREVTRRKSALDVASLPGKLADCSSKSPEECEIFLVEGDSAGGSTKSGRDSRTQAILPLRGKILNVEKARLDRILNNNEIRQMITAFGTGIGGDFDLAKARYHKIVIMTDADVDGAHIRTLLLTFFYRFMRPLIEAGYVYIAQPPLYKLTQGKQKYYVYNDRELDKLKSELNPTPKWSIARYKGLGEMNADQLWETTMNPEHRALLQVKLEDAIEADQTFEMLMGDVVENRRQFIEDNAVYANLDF
Method in brief: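 GyrB ATPase activity of a hybrid tetramer reconstituted in vitro from recombinant S. aureus protein. Released phosphate detected with ammonium molybdate/malachite green. Test compound assayed across a range of concentrations.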

[5] = tested on: Escherichia coli; assay: Antibacterial activity against TolC-deficient Escherichia coli ARC524; format: functional
[6] = tested on: Enterococcus faecium; assay: Antibacterial activity against Enterococcus faecium ARC073; format: functional
[7] = tested on: Staphylococcus aureus; assay: Antibacterial activity against Staphylococcus aureus ARC516; format: functional
[8] = tested on: Escherichia coli; assay: Antibacterial activity against Escherichia coli ARC523; format: functional
[9] = tested on: Moraxella catarrhalis; assay: Antibacterial activity against Moraxella catarrhalis ARC445; format: functional
[10] = tested on: Streptococcus pneumoniae; assay: Antibacterial activity against Streptococcus pneumoniae ARC548 infected in po dosed CD1 mouse lung infection pneumonia model assessed as dose required to maximum effect on reduction of viable bacterial counts administered 18 hrs after post infection measured after 24 hrs; format: functional
Method in brief: (§1)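 Mice infected in the lung with S. pneumoniae received oral doses of drug or vehicle starting 18 h post-infection, at 40, 60 or 80 mg/kg, with a pre-treatment control group. Lungs were taken 24 h after treatment began, and homogenates were serially diluted and plated for viable counts. Results are reported as group mean log CFU/lung ± standard error.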

[11] = tested on: Streptococcus pneumoniae; assay: Antibacterial activity against Streptococcus pneumoniae ARC548 infected in po dosed CD1 mouse lung infection pneumonia model assessed as reduction in viable bacterial counts administered 18 hrs after post infection measured after 24 hrs; format: functional; method in brief: as §1
[12] = Haemophilus influenzae, ARC446, read-out: MIC
[13] = Streptococcus pneumoniae, ARC548, read-out: MIC
[14] = Staphylococcus aureus, ARC517, read-out: MIC
[15] = Escherichia coli, ARC524, read-out: MIC
[16] = Enterococcus faecium, ARC073, read-out: MIC
[17] = Staphylococcus aureus, ARC516, read-out: MIC
[18] = Moraxella catarrhalis, ARC445, read-out: MIC

Cc1[nH]c(C(=O)NC2CCN(c3cc(C(N)=O)cc(Cl)n3)CC2)cc1C#N
MIC [1, 12]: > 64 µg/mL | MIC [2, 13]: 4 µg/mL (≈ 10.3 µM) | MIC [3, 14]: > 64 µg/mL | IC50 [4]: 150 nM

Cc1[nH]c(C(=O)N[C@H]2CCN(c3ncc(C(=O)O)s3)C[C@H]2F)c(Cl)c1Cl (racemic)
MIC [5]: 0.13 µg/mL (≈ 0.309 µM) | MIC [1]: 0.5 µg/mL (≈ 1.19 µM) | MIC [2]: 0.13 µg/mL (≈ 0.309 µM) | MIC [6]: 0.5 µg/mL (≈ 1.19 µM) | MIC [7]: 2 µg/mL (≈ 4.75 µM) | MIC [3]: 4 µg/mL (≈ 9.49 µM) | MIC [8]: > 64 µg/mL | IC50 [4]: < 10 nM | MIC [9]: <0.06 µg/mL

Cc1ccc(C(=O)NC2CCN(c3cc(C(N)=O)cc(Cl)n3)CC2)[nH]1
MIC [5, 15]: > 64 µg/mL | MIC [1, 12]: > 64 µg/mL | MIC [2, 13]: > 64 µg/mL | MIC [6, 16]: > 64 µg/mL | MIC [7, 17]: > 64 µg/mL | MIC [3, 14]: > 64 µg/mL | MIC [8]: > 64 µg/mL | IC50 [4]: 6900 nM | MIC [9, 18]: > 64 µg/mL

Cc1[nH]c(C(=O)N[C@@H]2CCN(c3ncc(C(=O)O)s3)C[C@H]2F)c(Cl)c1Cl (racemic)
MIC [5, 15]: 4 µg/mL (≈ 9.49 µM) | MIC [1, 12]: 64 µg/mL (≈ 152 µM) | MIC [2, 13]: 8 µg/mL (≈ 19 µM) | MIC [6, 16]: 32 µg/mL (≈ 76 µM) | MIC [7, 17]: > 64 µg/mL | MIC [3, 14]: > 64 µg/mL | MIC [8]: > 64 µg/mL | IC50 [4]: 110 nM | MIC [9, 18]: 16 µg/mL (≈ 38 µM)

Cc1[nH]c(C(=O)N[C@@H]2CCN(c3ncc(C(=O)O)s3)C[C@@H]2F)c(Cl)c1Cl
MIC [5, 15]: 0.06 µg/mL (≈ 0.142 µM) | MIC [1, 12]: 0.25 µg/mL (≈ 0.593 µM) | MIC [2, 13]: 0.06 µg/mL (≈ 0.142 µM) | Activity [10]: 80 mg/kg | MIC [6, 16]: 0.25 µg/mL (≈ 0.593 µM) | MIC [7, 17]: 2 µg/mL (≈ 4.75 µM) | MIC [3, 14]: 2 µg/mL (≈ 4.75 µM) | MIC [8]: > 64 µg/mL | MIC [9, 18]: 0.06 µg/mL (≈ 0.142 µM) | Activity [11]: Dose-dependent effect | ED50 [11]: 54 mg/kg

Cc1[nH]c(C(=O)NC2CCN(c3nc(C(=O)O)cs3)CC2)c(Cl)c1Cl
MIC [5, 15]: 0.25 µg/mL (≈ 0.62 µM) | MIC [1, 12]: 2 µg/mL (≈ 4.96 µM) | MIC [2, 13]: 0.5 µg/mL (≈ 1.24 µM) | MIC [6, 16]: 4 µg/mL (≈ 9.92 µM) | MIC [7, 17]: 8 µg/mL (≈ 19.8 µM) | MIC [3, 14]: 8 µg/mL (≈ 19.8 µM) | MIC [8]: > 64 µg/mL | IC50 [4]: 20 nM | MIC [9, 18]: 0.5 µg/mL (≈ 1.24 µM)

Cc1[nH]c(C(=O)NC2CCN(c3ncc(C(=O)O)s3)CC2)c(Cl)c1Cl
MIC [5, 15]: 0.25 µg/mL (≈ 0.62 µM) | MIC [1, 12]: 2 µg/mL (≈ 4.96 µM) | MIC [2, 13]: 0.5 µg/mL (≈ 1.24 µM) | MIC [6, 16]: 2 µg/mL (≈ 4.96 µM) | MIC [7, 17]: 8 µg/mL (≈ 19.8 µM) | MIC [3, 14]: 8 µg/mL (≈ 19.8 µM) | MIC [8]: > 64 µg/mL | IC50 [4]: 20 nM | MIC [9, 18]: 0.5 µg/mL (≈ 1.24 µM)

Cc1[nH]c(C(=O)NC2CCN(c3cc(C(=O)O)cc(Cl)n3)CC2)c(Cl)c1Cl
MIC [5, 15]: 0.25 µg/mL (≈ 0.579 µM) | MIC [1, 12]: 4 µg/mL (≈ 9.27 µM) | MIC [2, 13]: 0.5 µg/mL (≈ 1.16 µM) | MIC [6, 16]: 1 µg/mL (≈ 2.32 µM) | MIC [7, 17]: 2 µg/mL (≈ 4.63 µM) | MIC [3, 14]: 2 µg/mL (≈ 4.63 µM) | MIC [8]: > 64 µg/mL | IC50 [4]: 10 nM | MIC [9, 18]: 0.13 µg/mL (≈ 0.301 µM)

Cc1[nH]c(C(=O)N[C@H]2CCN(c3ncc(C(=O)O)s3)C[C@H]2F)c(Cl)c1Cl
MIC [5]: 0.5 µg/mL (≈ 1.19 µM) | MIC [1]: 4 µg/mL (≈ 9.49 µM) | MIC [2]: 2 µg/mL (≈ 4.75 µM) | MIC [6]: 4 µg/mL (≈ 9.49 µM) | MIC [7]: 16 µg/mL (≈ 38 µM) | MIC [3]: 32 µg/mL (≈ 76 µM) | IC50 [4]: 35 nM | MIC [9]: 1 µg/mL (≈ 2.37 µM)

CONC(=O)c1cnc(N2CCC(NC(=O)c3[nH]c(C)c(Cl)c3Cl)CC2)s1
MIC [5, 15]: 0.25 µg/mL (≈ 0.578 µM) | MIC [1, 12]: 16 µg/mL (≈ 37 µM) | MIC [2, 13]: 1 µg/mL (≈ 2.31 µM) | MIC [6, 16]: 8 µg/mL (≈ 18.5 µM) | MIC [7, 17]: 8 µg/mL (≈ 18.5 µM) | MIC [3, 14]: 8 µg/mL (≈ 18.5 µM) | MIC [8]: > 64 µg/mL | IC50 [4]: 50 nM | MIC [9, 18]: 1 µg/mL (≈ 2.31 µM)

Cc1[nH]c(C(=O)NC2CCN(C3CN[C@H](C(=O)O)C3)CC2)c(Cl)c1Cl (stereo not given in full)
MIC [5, 15]: > 64 µg/mL | MIC [1, 12]: > 64 µg/mL | MIC [2, 13]: > 64 µg/mL | MIC [6, 16]: > 64 µg/mL | MIC [7, 17]: > 64 µg/mL | MIC [3, 14]: > 64 µg/mL | MIC [8]: > 64 µg/mL | IC50 [4]: 129000 nM | MIC [9, 18]: > 64 µg/mL

Cc1[nH]c(C(=O)NC2CCN(c3nnco3)CC2)c(Cl)c1Cl
MIC [5, 15]: 4 µg/mL (≈ 11.6 µM) | MIC [1, 12]: 64 µg/mL (≈ 186 µM) | MIC [2, 13]: 4 µg/mL (≈ 11.6 µM) | MIC [6, 16]: 32 µg/mL (≈ 93 µM) | MIC [7, 17]: 32 µg/mL (≈ 93 µM) | MIC [3, 14]: 32 µg/mL (≈ 93 µM) | MIC [8]: > 64 µg/mL | IC50 [4]: 230 nM | MIC [9, 18]: 4 µg/mL (≈ 11.6 µM)

Cc1[nH]c(C(=O)NC2CCN(c3cc(C(N)=O)cc(Cl)n3)CC2)cc1Br
MIC [5, 15]: 4 µg/mL (≈ 9.08 µM) | MIC [1, 12]: 64 µg/mL (≈ 145 µM) | MIC [2, 13]: 4 µg/mL (≈ 9.08 µM) | MIC [6, 16]: > 64 µg/mL | MIC [7, 17]: 32 µg/mL (≈ 72.6 µM) | MIC [3, 14]: 32 µg/mL (≈ 72.6 µM) | MIC [8]: > 64 µg/mL | IC50 [4]: 100 nM | MIC [9, 18]: 8 µg/mL (≈ 18.2 µM)

Cc1[nH]c(C(=O)NC2CCN(c3cc(C(N)=O)cc(Cl)n3)CC2)cc1Cl
MIC [5, 15]: 8 µg/mL (≈ 20.2 µM) | MIC [1, 12]: > 64 µg/mL | MIC [2, 13]: 4 µg/mL (≈ 10.1 µM) | MIC [6, 16]: > 32 µg/mL | MIC [7, 17]: > 32 µg/mL | MIC [3, 14]: 32 µg/mL (≈ 80.8 µM) | MIC [8]: > 64 µg/mL | IC50 [4]: 110 nM

Cc1[nH]c(C(=O)NC2CCN(c3cc(C(N)=O)cc(Cl)n3)CC2)c(Cl)c1Cl
MIC [5, 15]: 2 µg/mL (≈ 4.64 µM) | MIC [1, 12]: > 64 µg/mL | MIC [2, 13]: 1 µg/mL (≈ 2.32 µM) | MIC [6, 16]: 4 µg/mL (≈ 9.29 µM) | MIC [7, 17]: 4 µg/mL (≈ 9.29 µM) | MIC [3, 14]: 4 µg/mL (≈ 9.29 µM) | MIC [8]: > 64 µg/mL | IC50 [4]: 30 nM | MIC [9, 18]: 2 µg/mL (≈ 4.64 µM)
